Test results: ChEMBL document CHEMBL2057084, “Discovery of benzylisothioureas as potent divalent metal transporter 1 (DMT1) inhibitors” (Bioorg Med Chem Lett, 2012)

Assays:
[1] = Inhibition of human DMT1B-IRE expressed in CHO cells assessed as blockage of ferrous influx after 20 mins by calcein fluorescence quenching method; assay type: cell-based
In short: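 Calcein fluorescence quench assay for DMT1 (conditions detailed in supplementary data); IC50s are the average of at least two independent determinations.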

[2] = biological target: T1, Natural resistance-associated macrophage protein 1 (Homo sapiens, UniProt P49279); assay: Inhibition of NRAMP1 expressed in CHO cells; assay type: cell-based
T1 sequence (P49279 whole entry): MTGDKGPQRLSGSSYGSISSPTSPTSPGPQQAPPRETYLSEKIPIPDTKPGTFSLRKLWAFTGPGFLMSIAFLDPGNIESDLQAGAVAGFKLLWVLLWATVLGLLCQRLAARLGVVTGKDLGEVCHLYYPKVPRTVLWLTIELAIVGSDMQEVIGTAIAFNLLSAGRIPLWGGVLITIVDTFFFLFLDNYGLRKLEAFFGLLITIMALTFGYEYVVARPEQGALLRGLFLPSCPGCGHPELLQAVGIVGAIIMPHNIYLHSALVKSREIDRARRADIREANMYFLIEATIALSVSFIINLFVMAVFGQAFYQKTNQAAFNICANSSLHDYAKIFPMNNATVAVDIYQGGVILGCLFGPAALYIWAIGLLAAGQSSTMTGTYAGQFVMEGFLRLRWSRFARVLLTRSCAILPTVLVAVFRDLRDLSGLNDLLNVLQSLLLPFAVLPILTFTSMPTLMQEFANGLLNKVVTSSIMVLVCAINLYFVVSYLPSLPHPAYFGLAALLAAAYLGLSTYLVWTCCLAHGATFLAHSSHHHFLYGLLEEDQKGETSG

[3] = Apparent permeability across basolateral to apical side in human Caco2 cells; assay type: ADME, cell-based; details: Caco-2
In short: (§1)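 Caco-2 cell monolayers; apparent permeability measured in both directions (apical→basolateral and basolateral→apical); […].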

[4] = Apparent permeability across apical to basolateral side in human Caco2 cells; assay type: ADME, cell-based; details: Caco-2; in short: as §1

Row | SMILES | IC50 [1] | IC50 [2] | Papp B→A [3] | Papp A→B [4]
1 | N=C(N)SCc1cccc2c1-c1c(CSC(=N)N)cccc1C2=O | > 15 µM | > 10 µM |  | 
2 | N=C(N)SCc1ccccc1C(=O)c1ccc(Cl)cc1CSC(=N)N | 2.92 µM | > 10 µM |  | 
3 | Br.CS(=O)(=O)c1ccc(Sc2ccc(F)cc2CSC(=N)N)c(CSC(=N)N)c1 | 0.29 µM | > 10 µM | 0.1 ×10⁻⁶ cm/s | < 0.1 ×10⁻⁶ cm/s
4 | Br.N=C(N)SCc1cccc2c1-c1c(CSC(=N)N)cccc1-2 | 0.1 µM | > 10 µM | 0.4 ×10⁻⁶ cm/s | < 0.1 ×10⁻⁶ cm/s
5 | Br.N=C(N)SCc1cc(F)ccc1Sc1ccc(C(F)(F)F)cc1CSC(=N)N | 0.69 µM | > 10 µM | 3.8 ×10⁻⁶ cm/s | 0.1 ×10⁻⁶ cm/s
6 | N=C(N)SCc1ccccc1C(=O)c1ccc(F)cc1CSC(=N)N | 0.58 µM | > 10 µM |  | 
7 | Br.N=C(N)SCc1cc(F)cc2c1sc1c(CSC(=N)N)cc(Cl)cc12 | 0.04 µM | > 10 µM | 0.2 ×10⁻⁶ cm/s | 0.5 ×10⁻⁶ cm/s
8 | Br.N=C(N)SCc1c(F)ccc2c1oc1c(CSC(=N)N)c(F)ccc12 | 0.09 µM | > 10 µM | 1 ×10⁻⁶ cm/s | 5 ×10⁻⁶ cm/s
9 | COc1ccc(Sc2ccccc2CSC(=N)N)c(CSC(=N)N)c1 | 1.44 µM | > 10 µM |  | 
10 | N=C(N)SCc1cccc2cc3cccc(CSC(=N)N)c3nc12 | 0.29 µM | > 10 µM | 0.5 ×10⁻⁶ cm/s | 0.2 ×10⁻⁶ cm/s
11 | N=C(N)SCc1cc(F)ccc1Oc1ccc([N+](=O)[O-])cc1CSC(=N)N | 0.16 µM | > 10 µM |  | 
12 | N=C(N)SCc1cccc2c1Oc1c(CSC(=N)N)cccc1S2 | 0.15 µM | > 10 µM |  | 
13 | Br.N=C(N)SCc1cc(F)ccc1Oc1cc(F)ccc1CSC(=N)N | 0.84 µM | > 10 µM | 0.4 ×10⁻⁶ cm/s | < 0.1 ×10⁻⁶ cm/s
14 | Br.COc1ccc(Sc2ccc(F)cc2CSC(=N)N)c(CSC(=N)N)c1 | 0.53 µM | > 10 µM | 2.4 ×10⁻⁶ cm/s | 2.4 ×10⁻⁶ cm/s
15 | N=C(N)SCc1ccccc1Sc1ccc(N)cc1CSC(=N)N | 0.91 µM | > 10 µM |  | 
16 | N=C(N)SCc1ccccc1C(=O)c1cc(Cl)ccc1CSC(=N)N | 5.2 µM | > 10 µM |  | 
17 | Br.N=C(N)SCc1c(Br)ccc2c1sc1c(CSC(=N)N)c(Br)ccc12 | 0.86 µM | > 10 µM | 2 ×10⁻⁶ cm/s | 4 ×10⁻⁶ cm/s
18 | N=C(N)SCc1cc(F)ccc1Sc1c(CSC(=N)N)cccc1[N+](=O)[O-] | 4.15 µM | > 10 µM |  | 
19 | N=C(N)SCc1ccccc1C(=O)c1cc(F)ccc1CSC(=N)N | 2.02 µM | > 10 µM |  | 
20 | Br.N=C(N)SCc1cc(F)ccc1Sc1cc(F)c(F)cc1CSC(=N)N | 0.6 µM | > 10 µM | 0.2 ×10⁻⁶ cm/s | < 0.1 ×10⁻⁶ cm/s
21 | Br.N=C(N)SCc1cccc2c1oc1c(CSC(=N)N)cccc12 | 0.05 µM | > 10 µM | 0.2 ×10⁻⁶ cm/s | < 0.1 ×10⁻⁶ cm/s
22 | N=C(N)SCc1cccc2sc3cccc(CSC(=N)N)c3c12 | 5.04 µM | > 10 µM |  | 
23 | Br.N=C(N)SCc1ccccc1Sc1ccc(F)cc1CSC(=N)N | 0.15 µM | > 10 µM | 0.2 ×10⁻⁶ cm/s | 0.3 ×10⁻⁶ cm/s

Row | SMILES | IC50 [1] | IC50 [2] | Papp B→A [3] | Papp A→B [4]
24 | Br.N=C(N)SCc1cccc2c1C(=O)c1c(CSC(=N)N)cccc1-2 | 0.58 µM | > 10 µM | 0.3 ×10⁻⁶ cm/s | 0.4 ×10⁻⁶ cm/s
25 | Br.N=C(N)SCc1ccccc1Sc1cc(F)ccc1CSC(=N)N | 0.51 µM | > 10 µM | 0.2 ×10⁻⁶ cm/s | 0.3 ×10⁻⁶ cm/s
26 | Br.N=C(N)SCc1cccc2c1sc1c(CSC(=N)N)cccc12 | 0.26 µM | > 10 µM | < 0.1 ×10⁻⁶ cm/s | < 0.1 ×10⁻⁶ cm/s
27 | N=C(N)SCc1cccc2c1oc1c(CSC(=N)N)cc(F)cc12 | 0.02 µM | > 10 µM |  | 
28 | Br.CN(C)S(=O)(=O)c1ccc(Sc2ccc(F)cc2CSC(=N)N)c(CSC(=N)N)c1 | 0.95 µM | > 10 µM | 0.1 ×10⁻⁶ cm/s | < 0.1 ×10⁻⁶ cm/s
29 | N=C(N)SCc1cc(Cl)ccc1Oc1ccc([N+](=O)[O-])cc1CSC(=N)N | 2.89 µM | > 10 µM |  | 
30 | Br.N=C(N)SCc1ccccc1C(=O)c1cc([N+](=O)[O-])ccc1CSC(=N)N | 0.37 µM | > 10 µM | 0.7 ×10⁻⁶ cm/s | 0.1 ×10⁻⁶ cm/s
31 | N=C(N)SCc1ccccc1Oc1ccc(Cl)cc1CSC(=N)N | 1.13 µM | > 10 µM |  | 
32 | N=C(N)SCc1cc(Cl)ccc1Sc1ccc(Cl)cc1CSC(=N)N | 3.02 µM | > 10 µM |  | 
33 | Br.N=C(N)SCc1ccccc1Sc1cc(F)c(F)cc1CSC(=N)N | 0.32 µM | > 10 µM | 1.4 ×10⁻⁶ cm/s | 1.3 ×10⁻⁶ cm/s
34 | Br.N=C(N)SCc1cc(F)ccc1Sc1ccc(F)cc1CSC(=N)N | 0.15 µM | > 10 µM | 0.4 ×10⁻⁶ cm/s | 0.4 ×10⁻⁶ cm/s
35 | Cc1ccc(CSC(=N)N)c(Sc2ccc(F)cc2CSC(=N)N)c1 | 1.45 µM | > 10 µM |  | 
36 | Cc1cccc(CSC(=N)N)c1Sc1ccccc1CSC(=N)N | 3.77 µM | > 10 µM |  | 
37 | N=C(N)SCc1cccc2c1sc1c(CSC(=N)N)cc(F)cc12 | 0.09 µM | > 10 µM |  | 
38 | Br.N=C(N)SCc1cccc2c1sc1c(CSC(=N)N)c(Br)ccc12 | 0.75 µM | > 10 µM | 0.2 ×10⁻⁶ cm/s | 1.3 ×10⁻⁶ cm/s
39 | Br.Cc1ccc(Sc2ccccc2CSC(=N)N)c(CSC(=N)N)c1 | 0.49 µM | > 10 µM | 1.4 ×10⁻⁶ cm/s | 1.5 ×10⁻⁶ cm/s
40 | Br.N=C(N)SCc1cc(F)ccc1Oc1cc(Cl)ccc1CSC(=N)N | 0.34 µM | > 10 µM | 0.9 ×10⁻⁶ cm/s | 0.2 ×10⁻⁶ cm/s
41 | Br.N=C(N)SCc1cc(F)ccc1Oc1ccc(F)cc1CSC(=N)N | 0.32 µM | > 10 µM | 0.2 ×10⁻⁶ cm/s | < 0.1 ×10⁻⁶ cm/s
42 | Br.N=C(N)SCc1c(Cl)ccc2c1oc1c(CSC(=N)N)c(Cl)ccc12 | 0.27 µM | > 10 µM | 0.4 ×10⁻⁶ cm/s | < 0.1 ×10⁻⁶ cm/s
43 | Cc1cc(C)c(CSC(=N)N)c(C)c1CSC(=N)N | 0.29 µM |  | 1.2 ×10⁻⁶ cm/s | 0.9 ×10⁻⁶ cm/s
44 | CN(c1ccccc1CSC(=N)N)c1ccccc1CSC(=N)N | 0.73 µM | > 10 µM |  | 
45 | Br.N=C(N)SCc1c(Br)ccc2c1oc1c(CSC(=N)N)c(Br)ccc12 | 0.11 µM | > 10 µM | 0.1 ×10⁻⁶ cm/s | 0.2 ×10⁻⁶ cm/s
46 | N=C(N)SCc1ccccc1Oc1cc(Cl)ccc1CSC(=N)N | 15 µM | > 10 µM |  | 
